Test results reported in ChEMBL document CHEMBL3739387, “Discovery and SAR of Novel and Selective Inhibitors of Urokinase Plasminogen Activator (uPA) with an Imidazo[1,2-a]pyridine Scaffold” (J Med Chem, 2015).
pIC50, pKi: −log10 of the molar value. Calls of active or inactive are those of the source. The calls are words filed in the database; no cut-off is given here.

Assays:
[1] = target: T1, Urokinase-type plasminogen activator (Homo sapiens, UniProt P00749); test: Inhibition of human uPA using pyro-Glu-Gly-Arg-pNA as substrate assessed as para-nitroaniline release from substrate measured for 5 mins by spectrophotometric assay
[2] = target: T2, Prothrombin (Homo sapiens, UniProt P00734); test: Inhibition of human plasma thrombin using pyroGlu-Pro-Arg-pNA-HCl as substrate measured for 5 mins by spectrophotometric assay; assay type: cell-free
Method in brief: (§1)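 Thrombin from human plasma with pyroGlu-Pro-Arg-pNA (CS-21(66), Km 400 μM) at 415 μM in assay. 50 mM HEPES pH 8.2. pNA release at 405 nm over 5 min at 37 °C, in duplicate.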

[3] = target: T3, Tissue-type plasminogen activator (Homo sapiens, UniProt P00750); test: Inhibition of recombinant human tPA using H-D-Ile-Pro-L-Arg-pNA-2HCl as substrate measured for 5 mins by spectrophotometric assay
Target sequence in this assay (P00750 whole entry): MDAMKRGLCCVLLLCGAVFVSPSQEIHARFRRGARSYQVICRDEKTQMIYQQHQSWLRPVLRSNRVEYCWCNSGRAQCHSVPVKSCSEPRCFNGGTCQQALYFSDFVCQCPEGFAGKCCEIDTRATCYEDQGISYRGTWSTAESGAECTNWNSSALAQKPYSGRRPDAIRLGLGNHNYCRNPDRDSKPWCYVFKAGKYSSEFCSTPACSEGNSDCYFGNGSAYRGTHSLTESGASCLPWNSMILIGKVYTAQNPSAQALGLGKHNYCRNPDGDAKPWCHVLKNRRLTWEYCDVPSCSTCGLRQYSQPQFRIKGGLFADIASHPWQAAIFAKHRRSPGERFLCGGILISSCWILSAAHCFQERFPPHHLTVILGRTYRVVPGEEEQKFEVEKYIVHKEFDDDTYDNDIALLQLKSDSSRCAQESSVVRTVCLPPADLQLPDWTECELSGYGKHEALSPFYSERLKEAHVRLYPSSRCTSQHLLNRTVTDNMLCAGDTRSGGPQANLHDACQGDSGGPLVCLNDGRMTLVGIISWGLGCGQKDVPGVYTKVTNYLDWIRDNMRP

[4] = target: T4, Coagulation factor X (Homo sapiens, UniProt P00742); test: Inhibition of purified human factor 10a using Suc-Ile-Glu(gammaPip)-GlyArg-pNa-HCl as substrate measured for 5 mins by spectrophotometric assay
Method in brief: (§2)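 Purified human factor Xa, substrate Suc-Ile-Glu(γPip)-Gly-Arg-pNA (CS-11(32)) at 411 μM in assay. HEPES pH 8.2. Read at 405 nm for 5 min at 37 °C, duplicate wells.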

[5] = target: T5, Plasminogen (Homo sapiens, UniProt P00747); test: Inhibition of human plasma plasmin using pyroGlu-Pro-Arg-pNA-HCl as substrate measured for 5 mins by spectrophotometric assay; assay type: cell-free
Method in brief: (§3)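 Plasmin purified from human plasma. Substrate pyroGlu-Pro-Arg-pNA (CS-21(66), Km 400 μM) at 400 μM in assay. HEPES pH 7.0, 37 °C, absorbance at 405 nm followed for 5 min, duplicates.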

[6] = target: T6, Plasma kallikrein (Homo sapiens, UniProt P03952); test: Inhibition of human plasma kallikrein using D-Pro-Phe-Arg-pNA-2HCl as substrate measured for 5 mins by spectrophotometric assay; assay type: cell-free
Method in brief: (§4)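 Human plasma kallikrein, chromogenic substrate CS-31(02) (Km 269 μM) at 269 μM in assay. 50 mM HEPES at pH 7.4. Absorbance at 405 nm over 5 min at 37 °C, duplicates.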

[7] = Inhibition of bovine pancreatic trypsin using Nalpha-benzoyl-D,L-Arg-pNA-HCl as substrate measured for 5 mins by spectrophotometric assay; parameters: species or system Bos taurus
[8] = target: T7, Coagulation factor VII (Homo sapiens) (UniProt P08709); test: Inhibition of purified human factor 7a using MeSO2-Cha-Abu-Arg-pNA as substrate at 100 uM measured for 5 mins by spectrophotometric assay
T7 sequence (whole entry): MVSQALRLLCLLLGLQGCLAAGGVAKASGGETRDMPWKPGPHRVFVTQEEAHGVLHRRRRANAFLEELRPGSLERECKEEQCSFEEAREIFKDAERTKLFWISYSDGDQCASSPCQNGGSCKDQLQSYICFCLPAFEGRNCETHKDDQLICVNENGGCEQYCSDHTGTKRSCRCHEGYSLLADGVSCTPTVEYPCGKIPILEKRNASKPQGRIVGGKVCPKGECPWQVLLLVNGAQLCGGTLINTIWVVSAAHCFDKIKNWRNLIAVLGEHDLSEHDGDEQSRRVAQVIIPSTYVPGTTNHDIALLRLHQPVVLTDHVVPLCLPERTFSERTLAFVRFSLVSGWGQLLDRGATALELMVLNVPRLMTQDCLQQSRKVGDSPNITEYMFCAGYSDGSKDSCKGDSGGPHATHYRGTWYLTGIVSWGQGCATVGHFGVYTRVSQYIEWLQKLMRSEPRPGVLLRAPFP
Method in brief: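 Purified human plasma FVIIa with tissue factor (Innovin) present. MeSO2-Cha-Abu-Arg-pNA at 800 μM in assay. Buffer 50 mM HEPES pH 7.5, 100 mM NaCl, 5 mM CaCl2, 0.1% BSA.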

[9] = target: T2, Prothrombin; test: Inhibition of human plasma thrombin using pyroGlu-Pro-Arg-pNA-HCl as substrate at 100 uM measured for 5 mins by spectrophotometric assay; assay type: cell-free; method in brief: as §1
[10] = target: T3, Tissue-type plasminogen activator; test: Inhibition of recombinant human tPA using H-D-Ile-Pro-L-Arg-pNA-2HCl as substrate at 100 uM measured for 5 mins by spectrophotometric assay
Target sequence in this assay (P00750 36-562 limits assumed): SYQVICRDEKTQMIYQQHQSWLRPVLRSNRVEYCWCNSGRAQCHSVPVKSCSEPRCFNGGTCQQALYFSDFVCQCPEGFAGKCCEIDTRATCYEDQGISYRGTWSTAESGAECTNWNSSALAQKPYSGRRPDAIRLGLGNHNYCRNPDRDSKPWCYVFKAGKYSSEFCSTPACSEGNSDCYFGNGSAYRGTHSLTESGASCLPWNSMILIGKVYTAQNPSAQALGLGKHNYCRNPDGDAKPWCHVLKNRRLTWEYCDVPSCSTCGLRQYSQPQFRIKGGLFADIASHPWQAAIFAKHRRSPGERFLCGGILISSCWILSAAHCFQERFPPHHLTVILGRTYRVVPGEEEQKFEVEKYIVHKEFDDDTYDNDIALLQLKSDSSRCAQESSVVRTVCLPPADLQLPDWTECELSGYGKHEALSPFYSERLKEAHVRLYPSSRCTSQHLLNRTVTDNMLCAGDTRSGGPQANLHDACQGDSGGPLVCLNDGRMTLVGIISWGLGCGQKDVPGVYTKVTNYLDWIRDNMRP

[11] = target: T4, Coagulation factor X; test: Inhibition of purified human factor 10a using Suc-Ile-Glu(yPip)-GlyArg-pNa-HCl as substrate at 100 uM measured for 5 mins by spectrophotometric assay; method in brief: as §2
[12] = target: T5, Plasminogen; test: Inhibition of human plasma plasmin using pyroGlu-Pro-Arg-pNA-HCl as substrate at 100 uM measured for 5 mins by spectrophotometric assay; assay type: cell-free; method in brief: as §3
[13] = target: T6, Plasma kallikrein; test: Inhibition of human plasma kallikrein using D-Pro-Phe-Arg-pNA-2HCl as substrate at 100 uM measured for 5 mins by spectrophotometric assay; assay type: cell-free; method in brief: as §4
[14] = species: Bos taurus; test: Inhibition of bovine pancreatic trypsin using Na-benzoyl-D,L-Arg-pNA-HCl as substrate at 100 uM measured for 5 mins by spectrophotometric assay
[15] = target: T1, Urokinase-type plasminogen activator; test: Inhibition of human uPA
[16] = target: T1, Urokinase-type plasminogen activator; test: Reversible inhibition of human uPA using pyro-Glu-Gly-Arg-pNA as substrate assessed as para-nitroaniline release from substrate measured for 5 mins by spectrophotometry based enzyme kinetics assay
[17] = target: T1, Urokinase-type plasminogen activator; test: Tight binding inhibition of human uPA using pyro-Glu-Gly-Arg-pNA as substrate assessed as para-nitroaniline release from substrate measured for 5 mins by spectrophotometry based enzyme kinetics assay
[18] = target: T1, Urokinase-type plasminogen activator; test: Slow dissociating inhibition of human uPA using pyro-Glu-Gly-Arg-pNA as substrate assessed as para-nitroaniline release from substrate measured for 5 mins by spectrophotometry based enzyme kinetics assay

T4 sequence (P00742 41-179 limits assumed): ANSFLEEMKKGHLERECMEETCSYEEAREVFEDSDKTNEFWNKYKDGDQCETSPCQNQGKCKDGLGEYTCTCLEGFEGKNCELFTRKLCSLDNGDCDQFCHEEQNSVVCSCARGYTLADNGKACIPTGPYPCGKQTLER
T4 sequence (P00742 235-488 limits assumed): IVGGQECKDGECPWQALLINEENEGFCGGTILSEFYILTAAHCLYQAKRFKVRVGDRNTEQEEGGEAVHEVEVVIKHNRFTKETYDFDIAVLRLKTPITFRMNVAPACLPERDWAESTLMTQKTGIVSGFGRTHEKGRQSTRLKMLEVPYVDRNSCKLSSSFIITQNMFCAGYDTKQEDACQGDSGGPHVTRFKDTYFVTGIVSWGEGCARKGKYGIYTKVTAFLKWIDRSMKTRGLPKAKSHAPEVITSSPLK
T5 sequence (P00747 97-580 limits assumed): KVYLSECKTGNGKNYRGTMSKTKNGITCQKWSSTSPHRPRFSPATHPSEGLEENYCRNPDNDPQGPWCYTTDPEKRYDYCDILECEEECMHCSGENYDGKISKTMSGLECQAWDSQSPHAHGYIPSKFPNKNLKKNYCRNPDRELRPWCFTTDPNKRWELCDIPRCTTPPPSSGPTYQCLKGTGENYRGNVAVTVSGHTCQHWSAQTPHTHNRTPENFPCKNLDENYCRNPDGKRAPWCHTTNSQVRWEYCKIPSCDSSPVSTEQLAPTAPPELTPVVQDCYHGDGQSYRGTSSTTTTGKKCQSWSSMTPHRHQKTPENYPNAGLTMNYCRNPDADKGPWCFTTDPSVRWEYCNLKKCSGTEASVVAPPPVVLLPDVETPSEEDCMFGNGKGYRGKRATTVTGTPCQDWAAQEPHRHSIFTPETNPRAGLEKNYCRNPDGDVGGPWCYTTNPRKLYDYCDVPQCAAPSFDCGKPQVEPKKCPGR
T5 sequence (P00747 581-810 limits assumed): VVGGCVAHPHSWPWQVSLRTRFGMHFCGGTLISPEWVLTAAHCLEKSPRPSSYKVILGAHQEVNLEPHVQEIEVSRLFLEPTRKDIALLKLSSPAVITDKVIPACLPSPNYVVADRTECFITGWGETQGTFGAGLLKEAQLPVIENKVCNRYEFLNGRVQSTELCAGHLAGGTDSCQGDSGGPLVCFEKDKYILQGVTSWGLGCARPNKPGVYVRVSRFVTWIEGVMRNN
T6 sequence (P03952 20-390 limits assumed): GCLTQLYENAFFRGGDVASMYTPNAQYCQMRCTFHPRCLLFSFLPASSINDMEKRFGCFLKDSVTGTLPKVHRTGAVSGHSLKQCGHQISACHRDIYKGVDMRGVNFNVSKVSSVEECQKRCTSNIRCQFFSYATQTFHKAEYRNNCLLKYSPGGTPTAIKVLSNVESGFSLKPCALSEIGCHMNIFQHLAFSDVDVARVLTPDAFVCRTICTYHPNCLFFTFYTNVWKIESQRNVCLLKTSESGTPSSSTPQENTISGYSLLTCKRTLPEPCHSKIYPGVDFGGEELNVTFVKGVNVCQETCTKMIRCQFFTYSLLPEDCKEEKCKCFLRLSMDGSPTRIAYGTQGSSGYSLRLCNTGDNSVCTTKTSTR
T6 sequence (P03952 391-638 limits assumed): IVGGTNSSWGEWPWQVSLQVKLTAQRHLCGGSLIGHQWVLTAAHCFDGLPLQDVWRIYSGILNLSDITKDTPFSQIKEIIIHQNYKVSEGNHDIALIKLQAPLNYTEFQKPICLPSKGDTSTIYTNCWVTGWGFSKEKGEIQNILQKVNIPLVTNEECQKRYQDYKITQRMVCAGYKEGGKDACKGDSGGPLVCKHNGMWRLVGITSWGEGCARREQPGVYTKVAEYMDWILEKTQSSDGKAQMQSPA

Q: With NCCOc1c(Cl)cc(Nc2cnc3ccccn23)cc1Cl as the molecule, how does the pIC50 [1] read?
A: Its pIC50 is 3.30.

Q: With N=C(N)Nc1ccc(CNc2c(CN)nc3ccccn23)cc1 as the molecule, how does the pIC50 [1] read?
A: The pIC50 was 5.03.

Q: With N=C(N)Nc1ccc(CNc2c(-c3ccccc3)nc3ccccn23)cc1 as the molecule, how does the pIC50 [1] read?
A: The pIC50 was 4.52.

Q: With NCCOc1ccc(Nc2cnc3ccccn23)cc1 as the molecule, how does the pIC50 [1] read?
A: Its pIC50 is under 3.00.

Q: With N=C(N)c1ccc(/C=C2/N=C(c3ccccc3)OC2=O)cc1 as the molecule, how does the pIC50 [1] read?
A: Its pIC50 is 5.06.

Q: And the pIC50 [2]?
A: Its pIC50 is 4.25.

Q: And the pIC50 [3]?
A: The pIC50 was 4.16.

Q: What about the pIC50 [4] of the same molecule?
A: The pIC50 was 5.19.

Q: What about the pIC50 [5] of the same molecule?
A: Its pIC50 is 6.47.

Q: And the pIC50 [6]?
A: The pIC50 was 5.87.

Q: What about the pIC50 [7] of the same molecule?
A: The pIC50 was 5.50.

Q: What about the inhibition [8] of the same molecule?
A: Its inhibition is 0%.

Q: With N=C(N)Nc1ccccc1 as the molecule, how does the inhibition [8] read?
A: The inhibition was 0%.

Q: What about the inhibition [9] of the same molecule?
A: The inhibition was 0%.

Q: And the inhibition [10]?
A: The inhibition was 0%.

Q: What about the inhibition [11] of the same molecule?
A: The inhibition was 0%.

Q: What about the inhibition [12] of the same molecule?
A: Its inhibition is 0%.

Q: What about the inhibition [13] of the same molecule?
A: Its inhibition is 0%.

Q: And the inhibition [14]?
A: Its inhibition is 38.8%.

Q: With Cc1ccc2nc(-c3cccnc3)c(NCc3ccc(NC(=N)N)cc3)n2c1 as the molecule, how does the pIC50 [1] read?
A: The pIC50 was 4.62.

Q: With N=C(N)NC(=O)c1nc(Cl)c(N)nc1N [AMILORIDE] as the molecule, how does the pIC50 [7] read?
A: The pIC50 was 4.50.

Q: And the inhibition [8]?
A: The inhibition was 7.4%.

Q: And the inhibition [9]?
A: The inhibition was 5.2%.

Q: And the inhibition [10]?
A: Its inhibition is 1%.

Q: What about the inhibition [11] of the same molecule?
A: Its inhibition is 3.5%.

Q: What about the inhibition [12] of the same molecule?
A: Its inhibition is 0%.

Q: And the inhibition [13]?
A: The inhibition was 0%.

Q: With CCc1nc2ccccn2c1NCc1ccc(NC(=N)N)cc1 as the molecule, how does the pIC50 [1] read?
A: The pIC50 was 4.31.

Q: With N=C(N)Nc1ccc(CNc2c(-c3cccnc3)nc3cc(C(=O)O)ccn23)cc1 as the molecule, how does the pIC50 [1] read?
A: The pIC50 was 4.57.

Q: With NCc1ccc(Nc2cnc3ccccn23)cc1 as the molecule, how does the pIC50 [1] read?
A: Its pIC50 is under 3.30.

Q: With N=C(N)c1ccc(CNC(=O)[C@H](CO)NC(=O)[C@@H](CO)NS(=O)(=O)Cc2ccccc2)cc1 as the molecule, how does the pKi [15] read?
A: The pKi was 7.70.

Q: With N=C(N)Nc1ccc(CNc2c(-c3cccnc3)nc3ccc(F)cn23)cc1 as the molecule, how does the pIC50 [1] read?
A: The pIC50 was 4.24.

Q: Which results are given for N=C(N)Nc1ccc(CNc2cnc3cc(C(=O)NC4CC4)ccn23)cc1?
A: pIC50 [1]: 6.74; inhibition [8]: 2.6%; inhibition [9]: 8%; inhibition [10]: 0%; inhibition [11]: 45.4%; inhibition [12]: 3.3%; inhibition [13]: 0%; inhibition [14]: 46%; inhibition [16]: Active; inhibition [17]: Active; inhibition [18]: Active

Q: With N=C(N)Nc1ccc(CNc2c(-c3cccc(F)c3)nc3ccccn23)cc1 as the molecule, how does the pIC50 [1] read?
A: The pIC50 was 4.00.

Q: With N=C(N)Nc1ccc(CCNc2c(-c3cccc(Cl)c3)nc3cnccn23)cc1 as the molecule, how does the pIC50 [1] read?
A: The pIC50 was 4.27.

Q: With N=C(N)Nc1ccc(CNc2c(-c3cccnc3)nc3ccc(C(F)(F)F)cn23)cc1 as the molecule, how does the pIC50 [1] read?
A: Its pIC50 is 3.70.

Q: With N=C(N)Nc1ccc(CNc2c(Cc3ccccc3)nc3ccccn23)cc1 as the molecule, how does the pIC50 [1] read?
A: Its pIC50 is 4.52.

Q: With CCCCNC(=O)c1ccn2c(NCc3ccc(NC(=N)N)cc3)c(-c3cccnc3)nc2c1 as the molecule, how does the pIC50 [1] read?
A: Its pIC50 is 5.16.

Q: With N=C(N)Nc1ccc(CNc2cnc3cc(C(=O)NC4CCCC4)ccn23)cc1 as the molecule, how does the pIC50 [1] read?
A: Its pIC50 is 6.76.

Q: And the inhibition [8]?
A: The inhibition was 4%.

Q: And the inhibition [9]?
A: The inhibition was 17.8%.

Q: And the inhibition [10]?
A: The inhibition was 11.2%.

Q: What about the inhibition [11] of the same molecule?
A: The inhibition was 47.8%.

Q: What about the inhibition [12] of the same molecule?
A: The inhibition was 0%.

Q: What about the inhibition [13] of the same molecule?
A: The inhibition was 0%.

Q: What about the inhibition [14] of the same molecule?
A: The inhibition was 37.1%.

Q: What about the inhibition [16] of the same molecule?
A: The inhibition was “Active”.

Q: What about the inhibition [17] of the same molecule?
A: Its inhibition is “Active”.

Q: What about the inhibition [18] of the same molecule?
A: Its inhibition is “Active”.
